In brackets after ≈: the same amount, converted by molar mass.
Columns and labels:
[1] = Aqueous solubility of the compound in water at pH 7 by HPLC analysis; format: physicochemical
Outline: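 Solubility measured in water at pH 7 and 20 °C, quantified by HPLC.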

[2] = test system: Mycobacterium tuberculosis; test: Antituberculosis activity against Mycobacterium tuberculosis H37Rv under aerobic conditions by microplate alamar blue assay; format: functional
[3] = test system: Mycobacterium tuberculosis; test: Antituberculosis activity against Mycobacterium tuberculosis H37Rv under anaerobic conditions by fluorescence based low-oxygen-recovery assay; format: functional
[4] = Metabolic stability in human liver microsomes at 1 uM measured as compound remaining after 1 hr by LC/MS/MS analysis; format: ADME, Microsome; settings: read-out: Stability
[5] = Metabolic stability in CD1 mouse liver microsomes at 1 uM measured as compound remaining after 1 hr by LC/MS/MS analysis; format: ADME, Microsome; settings: read-out: Stability
[6] = test system: Mycobacterium tuberculosis; test: Antituberculosis activity against Mycobacterium tuberculosis H37Rv infected in BALB/c mouse acute infection model assessed as fold reduction in bacterial CFU in lungs at 100 mg/kg, po administered for 5 days a week for 3 weeks beginning on day 11 postinfection relative to PA-824; format: functional
Outline: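 Mice with acute M. tb infection dosed orally at 100 mg/kg daily, 5 days each week, standard 3 week assay. Lung CFUs counted. Value is the fold CFU decrease for the compound divided by the fold CFU decrease for the internal reference standard run in the same experiment.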

[7] = test system: Mycobacterium tuberculosis; test: Antituberculosis activity against Mycobacterium tuberculosis H37Rv infected in BALB/c mouse chronic infection model assessed as fold reduction in bacterial CFU in lungs at 100 mg/kg, po administered for 5 days a week for 3 weeks beginning on day 70 postinfection relative to OPC-67683; format: functional
Outline: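 Chronic M. tb infection model with dosing starting ~70 days post infection, once bacteria are in a plateau phase of growth. Oral 100 mg/kg daily, 5 days/week, 3 weeks. Lung CFUs counted. Value is the fold CFU reduction for the compound relative to the fold reduction for the reference agent.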

[8] = AUC (0 to infinity) in plasma of CD1 mouse at 40 mg/kg, po; format: ADME, organism-based; design: time infinity, dose 40 mg/kg, route oral
Outline: (§1)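 Mice given a single oral dose of 40 mg/kg; drug levels followed over time in plasma and lung tissue to derive half-life, Cmax and AUC for each matrix.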

[9] = Cmax in plasma of CD1 mouse at 40 mg/kg, po; format: ADME, organism-based; design: dose 40 mg/kg, route oral; outline: as §1
[10] = Half life in plasma of CD1 mouse at 40 mg/kg, po; format: ADME, organism-based; design: dose 40 mg/kg, route oral
[11] = AUC (0 to infinity) in lung of CD1 mouse at 40 mg/kg, po; format: ADME, organism-based; design: time infinity, dose 40 mg/kg, route oral; outline: as §1
[12] = Cmax in lung of CD1 mouse at 40 mg/kg, po; format: ADME, organism-based; design: dose 40 mg/kg, route oral; outline: as §1
[13] = Ratio of AUC (0 to infinity) in lung of CD1 mouse to AUC (0 to infinity) in plasma of CD1 mouse at 40 mg/kg, po; format: ADME, organism-based; design: dose 40 mg/kg, route oral; settings: read-out: Ratio AUC
[14] = Stability of the compound in antimycobacterial activity assay condition assessed as parent compound level; format: ADME
[15] = Half life in the lung of CD1 mouse at 40 mg/kg, po; format: ADME, organism-based; design: dose 40 mg/kg, route oral; outline: as §1

Row | Structure (SMILES) | solubility [1] [µg/mL] | MIC [2] [µM] | MIC [3] [µM] | remaining at 1 h, 1 µM [4] [%] | remaining at 1 h, 1 µM [5] [%] | fold change (FC) [6] | fold change (FC) [7] | AUC(0-inf) [8] [ng·h/mL] | Cmax [9] [ng/mL] | half-life [10] [h] | AUC(0-inf) [11] [ng·h/mL] | Cmax [12] [ng/mL] | Kp [13] | Stability [14] | half-life [15] [h]
1 | O=[N+]([O-])c1cn2c(n1)OC[C@@H](OCCCc1ccc(-c3ccc(OC(F)(F)F)cc3)cc1)C2 | 1.7 (≈ 3.67 µM) | 0.15 (≈ 0.0695 µg/mL) | 3.8 (≈ 1.76 µg/mL) | 88 | 91 | 1.5 | 0.025 | 13300 | 990 | 4.4 | 29500 | 10100 | 2.2 |  | 
2 | O=[N+]([O-])c1cn2c(n1)OC[C@@H](OCCCc1ccc(-c3ccc(C(F)(F)F)cc3)cc1)C2 |  | 0.043 (≈ 0.0192 µg/mL) | > 128 | 73 | 81 | 0.05 |  |  |  |  |  |  |  |  | 
3 | O=[N+]([O-])c1cn2c(n1)OC[C@@H](OCCOc1ccc(-c3ccc(OC(F)(F)F)cc3)cc1)C2 | 0.68 (≈ 1.46 µM) | 0.055 (≈ 0.0256 µg/mL) | 1.6 (≈ 0.745 µg/mL) | 90 | 70 | 1.4 |  |  |  |  |  |  |  |  | 
4 | O=[N+]([O-])c1cn2c(n1)OC[C@@H](OCCOc1ccc(-c3ccc(OC(F)(F)F)cc3)cn1)C2 | 0.79 (≈ 1.69 µM) | 0.04 (≈ 0.0187 µg/mL) | 2.5 (≈ 1.17 µg/mL) |  |  |  |  |  |  |  |  |  |  | < 50% | 
5 | O=[N+]([O-])c1cn2c(n1)OC[C@@H](OCCOc1ncc(-c3ccc(OC(F)(F)F)cc3)cn1)C2 | 21 (≈ 44.9 µM) | 0.13 (≈ 0.0608 µg/mL) | 2.1 (≈ 0.981 µg/mL) |  |  |  |  |  |  |  |  |  |  |  | 
6 | O=[N+]([O-])c1cn2c(n1)OC[C@@H](OC/C=C/c1ccc(-c3ccc(OC(F)(F)F)cc3)cc1)C2 | 0.5 (≈ 1.08 µM) |  | > 128 | 100 | 95 | 2 |  |  |  |  |  |  |  |  | 
7 | O=[N+]([O-])c1cn2c(n1)OC[C@@H](OCC#Cc1ccc(-c3ccc(OC(F)(F)F)cc3)cc1)C2 | 0.07 (≈ 0.152 µM) |  |  | 93 | 85 | 89 | 1.6 | 10000 | 570 | 7.5 | 13600 | 760 | 1.4 |  | 12.3
8 | O=[N+]([O-])c1cn2c(n1)OC[C@@H](OCC#Cc1ccc(-c3ccc(C(F)(F)F)nc3)cc1)C2 |  | 0.15 (≈ 0.0667 µg/mL) | 1.2 (≈ 0.533 µg/mL) | 82 | 90 | 0.01 |  |  |  |  |  |  |  |  | 
9 | O=[N+]([O-])c1cn2c(n1)OC[C@@H](OCC#Cc1cccc(-c3ccc(OC(F)(F)F)cc3)c1)C2 | 0.27 (≈ 0.588 µM) | 0.11 (≈ 0.0505 µg/mL) | 1.3 (≈ 0.597 µg/mL) | 94 | 89 | 6.4 |  | 35800 | 1660 | 14.7 | 257000 | 12900 | 7.2 |  | 14.1
10 | O=[N+]([O-])c1cn2c(n1)OC[C@@H](OCC#Cc1ccc(-c3ccc(OC(F)(F)F)cc3)cn1)C2 | 0.05 (≈ 0.109 µM) | 0.025 (≈ 0.0115 µg/mL) | 0.35 (≈ 0.161 µg/mL) | 89 | 86 | 0.91 |  |  |  |  |  |  |  |  | 
11 | O=[N+]([O-])c1cn2c(n1)OC[C@@H](OCCCC#Cc1ccc(-c3ccc(OC(F)(F)F)cc3)cc1)C2 |  | 0.055 (≈ 0.0268 µg/mL) | > 128 |  |  |  |  |  |  |  |  |  |  | Unstable | 
12 | O=[N+]([O-])c1cn2c(n1)OC[C@@H](Oc1ccc(-c3ccc(OC(F)(F)F)cc3)cn1)C2 | 0.24 (≈ 0.568 µM) | 0.39 (≈ 0.165 µg/mL) | 12 (≈ 5.07 µg/mL) | 96 | 93 | 0.17 |  |  |  |  |  |  |  |  | 
13 | O=[N+]([O-])c1cn2c(n1)OC[C@@H](Oc1ncc(-c3ccc(OC(F)(F)F)cc3)cn1)C2 | 1.7 (≈ 4.02 µM) | 0.22 (≈ 0.0931 µg/mL) | 5.2 (≈ 2.2 µg/mL) | 88 | 95 |  |  |  |  |  |  |  |  |  | 
14 | O=[N+]([O-])c1cn2c(n1)OC[C@@H](OCCCC#Cc1ccc(C(F)(F)F)nc1)C2 | 16 (≈ 40.4 µM) | 0.12 (≈ 0.0476 µg/mL) | 9.2 (≈ 3.65 µg/mL) |  |  |  |  |  |  |  |  |  |  |  | 
15 | O=[N+]([O-])c1cn2c(n1)OC[C@@H](Oc1ccc(-c3ccc(OC(F)(F)F)cc3)cc1)C2 | 0.33 (≈ 0.783 µM) | 0.09 (≈ 0.0379 µg/mL) | 1.1 (≈ 0.463 µg/mL) |  |  | 8.1 |  | 102000 | 1860 | 37.9 | 347000 | 15800 | 3.4 |  | 15.3
16 | O=[N+]([O-])c1cn2c(n1)OC[C@@H](Oc1cc(-c3ccc(OC(F)(F)F)cc3)ccn1)C2 | 0.13 (≈ 0.308 µM) | 5.1 (≈ 2.15 µg/mL) | 87 (≈ 36.7 µg/mL) |  |  |  |  |  |  |  |  |  |  | < 50% | 
17 | O=[N+]([O-])c1cn2c(n1)OC[C@@H](Oc1cc(-c3ccc(OC(F)(F)F)cc3)ncn1)C2 | 0.88 (≈ 2.08 µM) | 2.1 (≈ 0.889 µg/mL) |  |  |  |  |  |  |  |  |  |  |  | < 50% | 
18 | O=[N+]([O-])c1cn2c(n1)OC[C@@H](OCc1ccc(-c3ccc(OC(F)(F)F)cc3)cc1)C2 |  |  |  |  |  |  | 0.86 |  |  |  |  |  |  |  | 12.8
19 | CC(O[C@@H]1COc2nc([N+](=O)[O-])cn2C1)c1ccc(OC(F)(F)F)cc1 (mixture of isomers) |  | 0.6 | 7.7 | 73 | 75 |  |  |  |  |  |  |  |  |  | 

— ChEMBL document CHEMBL1833943, “Synthesis and structure-activity relationships of varied ether linker analogues of the antitubercular drug (6S)-2-nitro-6-{[4-(trifluoromethoxy)benzyl]oxy}-6,7-dihydro-5h-imidazo[2,1-b][1,3]oxazine (PA-824)” (J Med Chem, 2011)
